Results: ChEMBL document CHEMBL1157649, “Cytotoxic 2-benzylidene-6-(nitrobenzylidene)cyclohexanones which display substantially greater toxicity for neoplasms than non-malignant cells” (Bioorg Med Chem, 2010)

Tests used:
[1] = Cytotoxicity against human HPLF cells after 24 hrs; assay type: cell-based; settings: hplf, 24 h
Procedure, shortened: (§1)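 Cells (HGF gingival fibroblasts, HPC pulp cells, HPLF periodontal ligament fibroblasts, HSC-2 and HSC-4 squamous carcinoma, HL-60 promyelocytic leukemia) were exposed to graded concentrations for 24 h, up to a maximum of 400 μM. CC50 is the concentration reducing viable cell number by 50%, taken from dose–response curves. Values are from duplicate determinations differing by less than 5%.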

[2] = Cytotoxicity against human HPC cells after 24 hrs; assay type: cell-based; settings: hpc, 24 h; procedure, shortened: as §1
[3] = test system: Mus musculus; assay: Toxicity in mouse assessed as induction of mortality at 30 to 300 mg/kg, ip; assay type: organism-based; design: dose 30-300 mg/kg, route intraperitoneal; settings: in vivo
[4] = test system: HL-60; assay: Selectivity index, ratio of CC50 for human normal cells to CC50 for human HL60 cells; assay type: functional
Procedure, shortened: (§2)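 The index is the average CC50 toward the three normal cell types (HGF, HPC, HPLF) divided by the CC50 toward the indicated malignant line.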

[5] = test system: HSC-4; assay: Selectivity index, ratio of CC50 for human normal cells to CC50 for human HSC4 cells; assay type: functional; procedure, shortened: as §2
[6] = test system: HSC-2; assay: Selectivity index, ratio of CC50 for human normal cells to CC50 for human HSC2 cells; assay type: functional; procedure, shortened: as §2
[7] = Partition coefficient, log P of the compound; assay type: physicochemical; settings: octanol/water
[8] = test system: HSC-2; assay: Cytotoxicity against human HSC2 cells after 24 hrs; assay type: functional; settings: HSC-2, 24 h; procedure, shortened: as §1
[9] = test system: HL-60; assay: Cytotoxicity against human HL60 cells after 24 hrs; assay type: functional; settings: HL-60, 24 h; procedure, shortened: as §1
[10] = test system: HSC-4; assay: Cytotoxicity against human HSC4 cells after 24 hrs; assay type: functional; settings: HSC-4, 24 h; procedure, shortened: as §1
[11] = Cytotoxicity against human HGF cells after 24 hrs; assay type: cell-based; settings: hgf, 24 h; procedure, shortened: as §1
[12] = test system: Mus musculus; assay: Neurotoxicity in mouse assessed at 30 to 300 mg/kg, ip after 0.5 hrs; assay type: toxicity, organism-based; design: dose 30-300 mg/kg, route intraperitoneal; settings: in vivo
Procedure, shortened: (§3)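 Mice received 30, 100 or 300 mg/kg intraperitoneally and were examined at 0.5 and 4 h for mortality and neurological deficit, following NINDS screening protocols. Results were recorded as the number of mice showing a deficit over the number treated per dose.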

[13] = test system: Mus musculus; assay: Neurotoxicity in mouse assessed at 30 to 300 mg/kg, ip after 4 hrs; assay type: toxicity, organism-based; design: dose 30-300 mg/kg, route intraperitoneal; settings: in vivo; procedure, shortened: as §3

SMILES | CC50 [1] | CC50 [2] | Activity [3] | Selectivity Index [4] | Selectivity Index [5] | Selectivity Index [6] | logP [7] | CC50 [8] | CC50 [9] | CC50 [10] | CC50 [11] | Activity [12] | Activity [13]
O=C1/C(=C/c2ccccc2)CCC/C1=C\c1cccc([N+](=O)[O-])c1 | 18 µM | 14 µM | Non-toxic | 6.3 | 7.9 | 5.1 | 4.9 | 3.7 µM | 3 µM | 2.4 µM | 25 µM |  | 
O=C1/C(=C/c2ccc(F)cc2)CCC/C1=C\c1ccc([N+](=O)[O-])cc1 | > 400 µM | > 400 µM | Non-toxic |  |  |  | 5.09 | 19 µM | 32 µM | 15 µM | 326 µM |  | 
COc1cc(OC)c(/C=C2\CCC/C(=C\c3ccc([N+](=O)[O-])cc3)C2=O)c(OC)c1 | > 400 µM | > 400 µM | Non-toxic | >36 | 1 | 1 |  | > 400 µM | 11 µM | > 400 µM | > 400 µM | Non-toxic | Non-toxic
Cc1ccc(/C=C2\CCC/C(=C\c3ccccc3[N+](=O)[O-])C2=O)cc1 | > 400 µM | > 400 µM |  | >36 | >10 | >36 | 5.15 | 11 µM | 11 µM | 40 µM | > 400 µM |  | 
COc1ccc(/C=C2\CCC/C(=C\c3ccccc3[N+](=O)[O-])C2=O)cc1 | 386 µM | > 400 µM | Non-toxic |  |  |  | 4.76 | 11 µM | 26 µM | 24 µM | > 400 µM | Non-toxic | Non-toxic
O=C1/C(=C/c2ccccc2)CCC/C1=C\c1ccc([N+](=O)[O-])cc1 | 282 µM | 123 µM | Non-toxic | 13 | 28 | 53 | 4.93 | 4.9 µM | 20 µM | 9.2 µM | 371 µM | Non-toxic | Non-toxic
CN(C)c1ccc(/C=C2\CCC/C(=C\c3ccccc3[N+](=O)[O-])C2=O)cc1 | > 400 µM | > 400 µM |  | 1 | 1 | 1 | 4.8 | > 400 µM | > 400 µM | > 400 µM | > 400 µM |  | 
O=C1/C(=C/c2ccccc2)CCC/C1=C\c1ccccc1[N+](=O)[O-] | 26 µM | 16 µM | Non-toxic | 12 | 14 | 12 | 4.7 | 3.8 µM | 3.7 µM | 3.2 µM | 93 µM | Non-toxic | Non-toxic
COc1cc(/C=C2\CCC/C(=C\c3ccccc3[N+](=O)[O-])C2=O)cc(OC)c1OC | 79 µM | 35 µM | Non-toxic | 18 | 8.2 | 9 | 4.33 | 5.9 µM | 3 µM | 6.5 µM | 44 µM | Non-toxic | Non-toxic
Cc1ccc(/C=C2\CCC/C(=C\c3cccc([N+](=O)[O-])c3)C2=O)cc1 | > 400 µM | 192 µM | Non-toxic | >8.7 | >7.4 | >20 | 5.35 | 17 µM | 38 µM | 45 µM | > 400 µM | Non-toxic | Non-toxic
COc1cc(OC)c(OC)cc1/C=C1\CCC/C(=C\c2ccc([N+](=O)[O-])cc2)C1=O | > 400 µM | > 400 µM | Non-toxic | 1 | >1.6 | >6 |  | 67 µM | 400 µM | 250 µM | > 400 µM |  | 
COc1ccc(/C=C2\CCC/C(=C\c3ccc([N+](=O)[O-])cc3)C2=O)c(OC)c1OC | > 400 µM | > 400 µM | Non-toxic | 1 | 1 | 1 |  | > 400 µM | > 400 µM | > 400 µM | > 400 µM | Non-toxic | Non-toxic
